Experimental data from PubChem BioAssay.
Calls of active or inactive are those of the source.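 How the source made its calls, unless noted: active means viability at or below 10% of carrier control in both of two separate runs; inconclusive means viability at or below 10% in only one of the two runs; inactive means the rest.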

Columns and labels:
[1] = Her2 expression decrease, cell viability multiplex – SKBR3 breast tumor cells, AlphaScreen, ATP viability, primary screen (AID 461;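 active means Her2 level under about 52% in both replicate screens, with viability over 70% of control, limit read from the data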;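 on Her2 level: lower value means less Her2 protein in the cells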;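 on viability: percent of carrier control wells set as 100% viability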); settings: SKBR3 Her2 protein level, 18-24 h, measured here: SKBR3 viability, ATP luminescence, at 10 µM
[2] = biological target: Receptor tyrosine-protein kinase erbB-2 (Homo sapiens) (UniProt P04626); experiment: as above; settings: 18-24 h, at 10 µM, stronger effect = lower value
[3] = reduced viability of SK-BR-3 breast cancer cells – cell-based, 24 h, human, pilot screen (AID 572); settings: SK-BR-3 viability, CellTiter-Glo luminescence, at 10 µM, stronger effect = lower value;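 further: compound exposure lasted between 18 and 24 h rather than exactly 24 h; 100% = carrier-treated control wells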
[4] = HUVEC growth inhibition – cell-based, human, primary screen (AID 575;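 active means viability at or below 30% in both replicate assays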;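 further: 100% = median of untreated cell wells with 0.1% DMSO on each plate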); settings: HUVEC proliferation, CellTiter-Glo luminescence, 72 h; at 10 µM; stronger effect = lower value
Summary of the method: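 System – primary HUVEC, no more than 12 passages · Medium – Low-serum (2% FBS) EBM, supplemented · Times – 72 h exposure, 37 °C, 5% CO2, 30 min RT equilibration · Measured by – luminescent ATP assay · Read-out – % viability relative to median vehicle-well signal on each plate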

[5] = H69AR cell proliferation blockers – human, duplicate replicates, primary screen (AID 580;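 active means viability at or under a set limit in both replicates, limit being median viability minus 3 SD, cut at about 48% in these data, passing the limit was not always enough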;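 further: 100% = mean luminescence of untreated wells and 0% = no signal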); settings: H69AR lung tumor cells viability, ATP luminescence, 72 h; at 10 µM; stronger effect = lower value
[6] = MRP1 drug-resistance reversers in H69AR cells – cell-based, doxorubicin co-treatment, pilot screen (AID 601;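 active means viability loss from added drug above about 55%, and viability with drug at most 40%, in both replicates, limit read from the data, passing the limit was not always enough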); settings: CellTiter-Glo, 72 h, at 10 µM; for differential viability (reversal): stronger effect = higher value
[7] = yeast transport mutant growth inhibition pilot in 384-well plates, post-Golgi transport modulator project (AID 636; in the data active means inhibition above about 31%); settings: absorbance 615 nm, about 18 h, stronger effect = higher value
[8] = growth suppression of yeast trafficking mutant, preliminary HTS, modulators of trafficking downstream of Golgi apparatus project, 1536-format plate, OD 615 nm (AID 637; in the data active means inhibition above about 30%); settings: yeast transport mutant growth, absorbance 615 nm, 18 h; stronger effect = higher value
[9] = H69AR cells + 2 uM doxorubicin, measured here: viability with 2 uM doxorubicin, stronger effect = lower value
[10] = H69AR cells, compound alone cytotoxicity

Sequence of Receptor tyrosine-protein kinase erbB-2 (Homo sapiens) (P04626 whole entry, looked up): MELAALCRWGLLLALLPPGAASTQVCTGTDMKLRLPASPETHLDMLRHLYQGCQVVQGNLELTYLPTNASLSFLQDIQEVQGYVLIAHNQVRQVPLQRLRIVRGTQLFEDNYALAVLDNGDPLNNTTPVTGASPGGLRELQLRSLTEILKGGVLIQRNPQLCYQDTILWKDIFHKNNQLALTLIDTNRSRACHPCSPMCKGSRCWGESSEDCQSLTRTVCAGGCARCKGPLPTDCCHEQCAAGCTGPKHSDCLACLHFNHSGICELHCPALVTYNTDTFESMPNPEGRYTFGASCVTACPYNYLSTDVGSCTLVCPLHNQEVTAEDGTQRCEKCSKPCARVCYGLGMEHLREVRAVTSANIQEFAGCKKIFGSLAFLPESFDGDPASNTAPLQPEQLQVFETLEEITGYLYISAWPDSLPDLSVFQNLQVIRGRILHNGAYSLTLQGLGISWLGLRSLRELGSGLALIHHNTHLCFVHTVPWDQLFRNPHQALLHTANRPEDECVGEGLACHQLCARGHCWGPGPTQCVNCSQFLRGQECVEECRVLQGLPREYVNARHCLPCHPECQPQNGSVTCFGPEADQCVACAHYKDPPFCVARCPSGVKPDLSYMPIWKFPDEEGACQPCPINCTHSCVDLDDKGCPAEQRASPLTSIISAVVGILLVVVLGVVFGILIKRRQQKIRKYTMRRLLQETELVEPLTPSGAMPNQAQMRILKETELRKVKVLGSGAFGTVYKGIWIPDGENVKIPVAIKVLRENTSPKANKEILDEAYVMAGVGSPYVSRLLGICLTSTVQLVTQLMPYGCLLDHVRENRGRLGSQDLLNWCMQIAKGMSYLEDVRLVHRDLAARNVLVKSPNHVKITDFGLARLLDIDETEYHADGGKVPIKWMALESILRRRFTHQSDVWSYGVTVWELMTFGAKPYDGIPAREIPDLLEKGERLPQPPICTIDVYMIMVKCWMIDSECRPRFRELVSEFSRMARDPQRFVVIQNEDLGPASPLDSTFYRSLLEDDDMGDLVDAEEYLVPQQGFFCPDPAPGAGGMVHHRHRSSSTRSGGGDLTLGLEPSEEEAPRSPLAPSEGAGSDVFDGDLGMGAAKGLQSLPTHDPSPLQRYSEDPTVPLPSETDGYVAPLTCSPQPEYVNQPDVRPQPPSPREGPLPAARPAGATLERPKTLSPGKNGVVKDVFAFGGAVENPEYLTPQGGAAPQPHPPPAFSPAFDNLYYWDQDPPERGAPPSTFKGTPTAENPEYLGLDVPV

Row | SMILES | viability [1] | Her2 level [2] | viability [3] | viability [4] | viability [5] | differential viability (reversal) ([6]; H69AR cells + 2 uM doxorubicin) | viability [6, 9] | viability [6, 10] | inhibition [7] | inhibition [8]
1 | CCn1c(=O)cc(OCC(=O)Nc2cc(C)ccn2)c2ccccc21 | 80% | 77% (inactive) | 80% (inactive) | 73.9% (inactive) | 86.4% (inactive) | -3.33% (inactive) | 89.7% | 86.4% | -2.89% (inactive) | -0.55% (inactive)
2 | CCN(CCO)C1CC(=O)N(c2ccccc2C)C1=O (stereo not given) | 95% | 93.5% (inactive) | 95% (inactive) | 105% (inactive) | 101% (inactive) | 24.2% (inactive) | 76.7% | 101% | -9.46% (inactive) | -2% (inactive)
3 | Cc1ccc(-c2nc(=S)c3c(n2Cc2ccco2)CCCC3)cc1 | 79% | 79% (inactive) | 79% (inactive) | 86.9% (inactive) | 10.3% (active) | -0.31% (inactive) | 10.6% | 10.3% | -1.47% (inactive) | -5.32% (inactive)
4 | CCOC(=O)c1nnn(-c2nonc2N)c1CN1CCc2ccccc2C1 | 102% | 93% (inactive) | 102% (inactive) | 96.4% (inactive) | 91.7% (inactive) | -0.015% (inactive) | 91.7% | 91.7% | -0.13% (inactive) | -3.02% (inactive)
5 | COc1ccc(C(=O)Nn2c(C3CCC3)nc3ccccc3c2=O)c(OC)c1 | 93.5% | 97% (inactive) | 93.5% (inactive) | 85.8% (inactive) | 111% (inactive) | 30% (inactive) | 80.7% | 111% | -1.56% (inactive) | 1.9% (inactive)
6 | COc1cc(OC)c(C(=O)Nc2ncn[nH]2)cc1OC | 102% | 122% (inactive) | 102% (inactive) | 95.4% (inactive) | 95% (inactive) | -6.38% (inactive) | 101% | 95% | 1.97% (inactive) | -6.72% (inactive)
7 | COc1cccc(NC(=O)COc2ccccc2C(N)=O)c1 | 93.5% | 110% (inactive) | 93.5% (inactive) | 83.1% (inactive) | 105% (inactive) | 16% (inactive) | 88.7% | 105% | 0% (inactive) | -7.9% (inactive)
8 | Cc1cccn2c(=O)c3cc(C#N)c(=NC(=O)c4cccnc4)n(CC4CCCO4)c3nc12 (stereo not given) | 92.5% | 108% (inactive) | 92.5% (inactive) | 94.4% (inactive) | 71.1% (inactive) | 27% (inactive) | 44.1% | 71.1% | -1.18% (inactive) | -9.35% (inactive)
9 | CCOC(=O)N1CCN(S(=O)(=O)c2cc(Cl)ccc2Cl)CC1 | 106% | 94.5% (inactive) | 106% (inactive) | 90.7% (inactive) | 85% (inactive) | 2.05% (inactive) | 83% | 85% | -3.38% (inactive) | -0.32% (inactive)
10 | CC1=CCC(C(C)(C)NC(=O)c2ccccc2)C/C1=N\O (stereo not given) | 104% | 98.5% (inactive) | 104% (inactive) | 112% (inactive) | 106% (inactive) | 17.3% (inactive) | 88.6% | 106% | -0.81% (inactive) | 4.44% (inactive)
11 | COc1cc(NC(=O)C2CC(c3cccc(OC)c3OC)=NO2)cc(OC)c1OC (stereo not given) | 83% | 99% (inactive) | 83% (inactive) | 54.9% (inactive) | 27.3% (active) | -41.8% (inactive) | 69.1% | 27.3% | 6.84% (inactive) | -4.18% (inactive)
12 | Cc1cc(C)n(-c2nnc(C)n2/N=C/c2ccccc2F)n1 | 94% | 89% (inactive) | 94% (inactive) | 110% (inactive) | 98.3% (inactive) | 13.3% (inactive) | 84.9% | 98.3% | -7.07% (inactive) | 4.59% (inactive)
13 | CCOC(=O)c1[nH]c2ccccc2c1NC(=O)CCN1CCN(C(=O)OCC)CC1 | 110% | 89.5% (inactive) | 110% (inactive) | 81.4% (inactive) | 96.8% (inactive) | 19.1% (inactive) | 77.7% | 96.8% | 1.84% (inactive) | -1.94% (inactive)
14 | CC(C)CNC(=O)C1CC(=O)OC12CCCCC2 (stereo not given) | 100% | 95% (inactive) | 100% (inactive) | 112% (inactive) | 113% (inactive) | 22.3% (inactive) | 90.5% | 113% | -8.11% (inactive) | 4.92% (inactive)
15 | c1ccc(-c2ccccc2OCCn2cncn2)cc1 | 93% | 79% (inactive) | 93% (inactive) | 104% (inactive) | 99.8% (inactive) | 15.9% (inactive) | 83.9% | 99.8% | -5.41% (inactive) | 0.98% (inactive)
16 | O=C(C1CCN(c2nnnn2-c2ccccc2)CC1)N1CCN(c2ccccc2)CC1 | 106% | 87.5% (inactive) | 106% (inactive) | 85.6% (inactive) | 79% (inactive) | 1.51% (inactive) | 77.5% | 79% | -5.27% (inactive) | 5.08% (inactive)

Row | SMILES | viability [1] | Her2 level [2] | viability [3] | viability [4] | viability [5] | differential viability (reversal) ([6]; H69AR cells + 2 uM doxorubicin) | viability [6, 9] | viability [6, 10] | inhibition [7] | inhibition [8]
17 | CCCCCn1c(CN2CCN(C)CC2)nc2c1c(=O)n(C)c(=O)n2C | 103% | 103% (inactive) | 103% (inactive) | 98.4% (inactive) | 85.9% (inactive) | -6.67% (inactive) | 92.5% | 85.9% | -3.87% (inactive) | -2.67% (inactive)
18 | Cc1occc1-c1nnc(SCC(=O)NCC2CCCO2)n1C (stereo not given) | 86% | 96.5% (inactive) | 86% (inactive) | 92.2% (inactive) | 96.6% (inactive) | 2.64% (inactive) | 94% | 96.6% | -4.93% (inactive) | 18.7% (inactive)
19 | C=CCn1cc(C(=O)NCCOC)c(=O)c2cc(S(=O)(=O)N(CC)CC)ccc21 | 98.5% | 93.5% (inactive) | 98.5% (inactive) | 86.6% (inactive) | 83.1% (inactive) | -9.34% (inactive) | 92.4% | 83.1% | -5.13% (inactive) | -2.73% (inactive)
20 | Cc1cc(C)c2c(CC(=O)NCc3ccco3)coc2c1 | 94% | 81.5% (inactive) | 94% (inactive) | 71.3% (inactive) | 91.1% (inactive) | 1.32% (inactive) | 89.8% | 91.1% | -6.27% (inactive) | -6.03% (inactive)
21 | COc1ccc(-n2nc(C(=O)Nc3ccc4c(c3)OCO4)c3c4ccccc4n(C)c3c2=O)cc1 | 99% | 88.5% (inactive) | 99% (inactive) | 98% (inactive) | 92.6% (inactive) | -10.9% (inactive) | 104% | 92.6% | -3.03% (inactive) | -1.45% (inactive)
22 | Cn1c(=O)c2[nH]c(NCC3CCCO3)nc2n(-c2ccccc2)c1=O (stereo not given) | 94.5% | 81% (inactive) | 94.5% (inactive) | 116% (inactive) | 102% (inactive) | 10.4% (inactive) | 91.5% | 102% | -4.87% (inactive) | 3.67% (inactive)
23 | CC(C)=CC(=O)N1CCCc2ccccc21 | 112% | 90% (inactive) | 112% (inactive) | 105% (inactive) | 98.4% (inactive) | 5.13% (inactive) | 93.2% | 98.4% | -4.53% (inactive) | -7.21% (inactive)
24 | Cc1cc(C)n(-c2nc3c(c(=O)n(Cc4ccc(Cl)c(Cl)c4)c(=O)n3C)n2C)n1 | 103% | 99% (inactive) | 103% (inactive) | 93% (inactive) | 95.6% (inactive) | 5.92% (inactive) | 89.6% | 95.6% | -1.69% (inactive) | -3.65% (inactive)
25 | C/C(NC1CCCC1)=C(/C#N)C(N)=O | 108% | 99% (inactive) | 108% (inactive) | 116% (inactive) | 111% (inactive) | 10.3% (inactive) | 101% | 111% | -4.21% (inactive) | 3.11% (inactive)
26 | O=C(COc1cccc(Oc2ccccc2)c1)Nc1ncccn1 | 99.5% | 106% (inactive) | 99.5% (inactive) | 110% (inactive) | 94.3% (inactive) | 6.76% (inactive) | 87.5% | 94.3% | -3.9% (inactive) | -3.81% (inactive)
27 | O=c1c[n+]([O-])c2ccccc2n1OCc1c(F)cccc1F | 90.5% | 70.5% (inactive) | 90.5% (inactive) | 93.4% (inactive) | 88.2% (inactive) | 1.98% (inactive) | 86.3% | 88.2% | -3.33% (inactive) | -1.59% (inactive)
28 | COc1ccc(-c2onc(C)c2-c2ccccc2)c(O)c1 | 99.5% | 73% (inactive) | 99.5% (inactive) | 79.6% (inactive) | 18.5% (active) | -44.4% (inactive) | 62.9% | 18.5% | -4.53% (inactive) | 0.32% (inactive)
29 | Cc1ccc(NC(=O)CNc2cccc(C)c2C)c(C)c1 | 106% | 86.5% (inactive) | 106% (inactive) | 98.3% (inactive) | 79.2% (inactive) | 10.1% (inactive) | 69% | 79.2% | -0.53% (inactive) | -1.45% (inactive)
30 | COCCNC(=O)CN1CCN(C(c2ccccc2)c2ccccc2)CC1 | 86% | 117% (inactive) | 86% (inactive) | 84.3% (inactive) | 93.1% (inactive) | 0.91% (inactive) | 92.2% | 93.1% | -0.39% (inactive) | -5.08% (inactive)
31 | CCOc1ccc(NC(=O)c2ccc3c(c2)N(Cc2ccc(F)cc2)C(=O)CS3=O)cc1 (stereo not given) | 90% | 81.5% (inactive) | 90% (inactive) | 70.4% (inactive) | 90% (inactive) | 11.4% (inactive) | 78.6% | 90% | -1.07% (inactive) | -0.17% (inactive)
